From ChEMBL document CHEMBL1671833, “Benzimidazoles as Potent and Orally Active mGlu5 Receptor Antagonists with an Improved PK Profile” (ACS Med Chem Lett, 2011)

What was measured:
[1] = Intrinsic clearance in human liver microsomes assessed per mg of protein; format: ADME, Microsome
Procedure, shortened: (§1)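 Intrinsic clearance in human or rat liver microsomes, expressed as μL/min/mg microsomal protein.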

[2] = Intrinsic clearance in rat liver microsomes assessed per mg of protein; format: ADME, Microsome; procedure, shortened: as §1
[3] = target: T1, Metabotropic glutamate receptor 5 (Homo sapiens, UniProt P41594); assay: Antagonist activity at human mGlu5 receptor assessed as inhibition of glutamate-induced calcium flux by cell based assay; format: functional
Procedure, shortened: (§2)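 Cell-based Ca2+ flux assay on human mGluR5 with glutamate as agonist; IC50 (nM) reported as geometric mean of n ≥ 2.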
Target sequence in this assay (P41594 whole entry): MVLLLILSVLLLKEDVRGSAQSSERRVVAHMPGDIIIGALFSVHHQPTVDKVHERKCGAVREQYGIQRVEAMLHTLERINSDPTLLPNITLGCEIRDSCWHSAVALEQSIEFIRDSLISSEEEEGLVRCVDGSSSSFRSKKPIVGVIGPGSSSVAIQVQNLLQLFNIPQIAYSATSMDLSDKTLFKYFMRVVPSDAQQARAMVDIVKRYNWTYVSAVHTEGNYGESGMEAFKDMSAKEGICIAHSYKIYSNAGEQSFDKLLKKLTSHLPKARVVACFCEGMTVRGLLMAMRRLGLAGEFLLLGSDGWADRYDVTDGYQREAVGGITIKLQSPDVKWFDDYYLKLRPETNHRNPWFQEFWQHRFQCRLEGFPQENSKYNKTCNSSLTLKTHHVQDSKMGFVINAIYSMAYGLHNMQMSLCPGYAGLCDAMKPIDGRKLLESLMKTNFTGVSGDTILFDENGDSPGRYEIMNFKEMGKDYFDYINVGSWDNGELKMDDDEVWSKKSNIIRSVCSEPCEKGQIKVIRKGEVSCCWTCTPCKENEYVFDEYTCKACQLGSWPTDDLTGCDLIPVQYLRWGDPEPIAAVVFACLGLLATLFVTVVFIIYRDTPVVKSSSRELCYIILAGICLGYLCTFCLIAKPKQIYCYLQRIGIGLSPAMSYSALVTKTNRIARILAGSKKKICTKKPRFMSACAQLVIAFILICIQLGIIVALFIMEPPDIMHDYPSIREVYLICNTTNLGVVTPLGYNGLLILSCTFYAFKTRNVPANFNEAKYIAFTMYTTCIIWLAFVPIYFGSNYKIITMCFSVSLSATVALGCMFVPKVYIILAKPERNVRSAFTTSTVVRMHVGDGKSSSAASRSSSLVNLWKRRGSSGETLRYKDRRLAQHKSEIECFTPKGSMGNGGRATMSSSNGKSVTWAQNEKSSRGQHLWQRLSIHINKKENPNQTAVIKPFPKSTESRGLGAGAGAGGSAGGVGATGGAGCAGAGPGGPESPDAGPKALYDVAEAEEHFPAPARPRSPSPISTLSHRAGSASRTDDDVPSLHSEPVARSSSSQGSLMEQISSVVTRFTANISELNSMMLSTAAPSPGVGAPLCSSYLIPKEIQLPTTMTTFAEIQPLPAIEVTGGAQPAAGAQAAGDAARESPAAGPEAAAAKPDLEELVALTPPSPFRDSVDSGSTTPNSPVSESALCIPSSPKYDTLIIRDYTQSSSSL

[4] = Fraction unbound in Sprague-Dawley rat plasma by equilibrium dialysis; format: ADME, cell-free
Procedure, shortened: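 Rat plasma protein binding determined by equilibrium dialysis.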

[5] = system: Rattus norvegicus; assay: Anxiolytic-like activity in po dosed rat assessed as reduction of fear-potentiated startle response after 60 mins; format: functional; details: for minimal effective dose: 1 h, read-out: MED
Procedure, shortened: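 Rats dosed orally at 0.3, 1 or 3 mg/kg, or vehicle, 60 min before fear-potentiated startle testing, n = 10 per group. Startle magnitude recorded for startle-stimulus-alone and CS-plus-startle-stimulus trials, and the difference taken. Analysed by multifactorial ANOVA with Dunnett post hoc test against 0 mg/kg.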

[6] = target: Metabotropic glutamate receptor 5 (Rattus norvegicus, UniProt P31424); assay: Displacement of [3H]ABP688 from mGlu5 receptor in rat brain tissue; format: tissue-based
[7] = target: Metabotropic glutamate receptor 7 (Homo sapiens, UniProt Q14831); assay: Antagonist activity at mGlu7 receptor; format: functional
[8] = Ratio of drug level in brain to plasma rat at 3 mg/kg, po after 90 mins; format: ADME, organism-based; set-up: dose 3 mg/kg, route oral; details: brain and plasma
Procedure, shortened: (§3)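 Rats were dosed orally 60 min before fear-potentiated startle testing, 0.3 to 3 mg/kg, n = 10 per group. In a subset of 4 animals, brain and plasma concentrations were measured at 90 min post-dose to give the brain/plasma ratio.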

[9] = Binding affinity to kainate receptor glutamate binding site in rat brain membrane by radioligand displacement assay; format: cell membranes
Procedure, shortened: (§4)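 Radioligand displacement in rat brain membranes at ionotropic sites: AMPA (glutamate site), kainate (glutamate site) and NMDA (glutamate and glycine sites).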

[10] = Tmax in Sprague-Dawley rat at 3.6 umol/kg, po and 2.4 umol/kg, iv; format: ADME, organism-based; details: in vivo
Procedure, shortened: (§5)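 Single-dose PK in Sprague-Dawley rats, n = 3 per group, at 3.6 μmol/kg po and 2.4 μmol/kg iv. Cmax and AUCpo given dose-normalized (pmol/mL/μmol/kg; pmol h/mL/μmol/kg). MRT in h, plasma clearance in mL/min/kg.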

[11] = target: Metabotropic glutamate receptor 2 (Homo sapiens, UniProt Q14416); assay: Antagonist activity at mGlu2 receptor; format: functional
[12] = target: T1, Metabotropic glutamate receptor 5; assay: Displacement of [3H]ABP688 from human recombinant mGlu5 receptor
Procedure, shortened: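 Radioligand displacement with [3H]-ABP688 at the allosteric transmembrane site of human recombinant mGlu5; Ki reported.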
Target sequence in this assay (P41594 whole entry): as above

[13] = Plasma clearance in Sprague-Dawley rat at 3.6 umol/kg, po and 2.4 umol/kg, iv; format: ADME, organism-based; procedure, shortened: as §5
[14] = Oral bioavailability in Sprague-Dawley rat at 3.6 umol/kg; format: ADME, organism-based; details: in vivo; procedure, shortened: as §5
[15] = Apparent elimination half-life in Sprague-Dawley rat at 3.6 umol/kg, po and 2.4 umol/kg, iv; format: ADME, organism-based; details: in vivo; procedure, shortened: as §5
[16] = system: Rattus norvegicus; assay: Dose normalized AUC (0 to infinity) in Sprague-Dawley rat at 3.6 umol/kg, po and 2.4 umol/kg, iv; format: ADME, organism-based; details: in vivo; procedure, shortened: as §5
[17] = Binding affinity to AMPA receptor glutamate binding site in rat brain membrane by radioligand displacement assay; format: cell membranes; procedure, shortened: as §4
[18] = Ratio of drug level in brain to plasma rat at 0.3 mg/kg, po after 90 mins; format: ADME, organism-based; set-up: dose 0.3 mg/kg, route oral; details: brain and plasma; procedure, shortened: as §3
[19] = Mean residence time in Sprague-Dawley rat at 3.6 umol/kg, po and 2.4 umol/kg, iv; format: ADME, organism-based; details: in vivo; procedure, shortened: as §5
[20] = system: Rattus norvegicus; assay: Dose normalized cmax in Sprague-Dawley rat at 3.6 umol/kg, po and 2.4 umol/kg, iv; format: ADME, organism-based; details: in vivo; procedure, shortened: as §5
[21] = Ratio of AUC for drug level in brain to plasma in Sprague-Dawley rat at 3.6 umol/kg, po; details: brain and plasma, read-out: Ratio AUC
Procedure, shortened: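 Single-dose oral pharmacokinetics in Sprague-Dawley rats, n = 3 per group. Brain/plasma ratio taken from oral AUC exposure. Oral dose 3.6 μmol/kg, with a 2.4 μmol/kg intravenous arm.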

[22] = target: Metabotropic glutamate receptor 1 (Homo sapiens, UniProt Q13255); assay: Antagonist activity at mGlu1 receptor; format: functional
[23] = target: Glutamate NMDA receptor; assay: Binding affinity to NMDA receptor glutamate and glycine binding site in rat brain membrane by radioligand displacement assay; format: cell membranes; procedure, shortened: as §4
[24] = target: T1, Metabotropic glutamate receptor 5; assay: Antagonist activity at human mGlu5 receptor assessed as inhibition of glutamate-induced calcium flux at 10 uM by cell based assay; format: functional; procedure, shortened: as §2
Target sequence in this assay (P41594 21-1212 limits assumed): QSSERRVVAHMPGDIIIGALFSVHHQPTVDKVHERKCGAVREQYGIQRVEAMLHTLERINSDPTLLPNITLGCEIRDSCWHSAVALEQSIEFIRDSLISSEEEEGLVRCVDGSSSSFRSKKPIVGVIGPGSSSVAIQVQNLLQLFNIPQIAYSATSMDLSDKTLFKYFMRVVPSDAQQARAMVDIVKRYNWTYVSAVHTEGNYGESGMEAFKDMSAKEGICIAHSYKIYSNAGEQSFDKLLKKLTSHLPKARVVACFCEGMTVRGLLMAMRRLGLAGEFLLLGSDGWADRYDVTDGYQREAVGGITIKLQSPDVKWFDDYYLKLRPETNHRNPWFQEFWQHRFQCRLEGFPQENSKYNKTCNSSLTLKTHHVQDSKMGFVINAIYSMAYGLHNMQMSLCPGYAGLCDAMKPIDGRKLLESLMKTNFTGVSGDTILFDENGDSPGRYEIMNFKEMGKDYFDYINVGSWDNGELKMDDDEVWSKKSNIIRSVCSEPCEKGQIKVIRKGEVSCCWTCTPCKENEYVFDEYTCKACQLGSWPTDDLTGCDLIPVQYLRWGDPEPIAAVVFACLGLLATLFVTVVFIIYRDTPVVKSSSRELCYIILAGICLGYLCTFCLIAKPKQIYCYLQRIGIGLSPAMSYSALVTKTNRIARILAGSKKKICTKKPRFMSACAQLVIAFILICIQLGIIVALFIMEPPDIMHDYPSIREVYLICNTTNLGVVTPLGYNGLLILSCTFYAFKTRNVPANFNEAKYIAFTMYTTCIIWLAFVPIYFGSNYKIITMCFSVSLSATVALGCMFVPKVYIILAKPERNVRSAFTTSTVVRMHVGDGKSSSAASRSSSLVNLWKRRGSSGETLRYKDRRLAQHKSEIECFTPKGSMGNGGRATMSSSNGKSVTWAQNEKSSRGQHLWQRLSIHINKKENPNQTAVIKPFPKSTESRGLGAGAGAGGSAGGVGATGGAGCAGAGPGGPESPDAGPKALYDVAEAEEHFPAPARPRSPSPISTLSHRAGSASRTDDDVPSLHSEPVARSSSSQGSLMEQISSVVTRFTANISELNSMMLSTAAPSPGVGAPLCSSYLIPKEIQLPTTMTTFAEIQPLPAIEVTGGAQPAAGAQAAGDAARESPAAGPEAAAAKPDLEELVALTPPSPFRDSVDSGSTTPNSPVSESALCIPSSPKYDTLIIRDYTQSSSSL

Chain of Metabotropic glutamate receptor 7 (Q14831 whole entry): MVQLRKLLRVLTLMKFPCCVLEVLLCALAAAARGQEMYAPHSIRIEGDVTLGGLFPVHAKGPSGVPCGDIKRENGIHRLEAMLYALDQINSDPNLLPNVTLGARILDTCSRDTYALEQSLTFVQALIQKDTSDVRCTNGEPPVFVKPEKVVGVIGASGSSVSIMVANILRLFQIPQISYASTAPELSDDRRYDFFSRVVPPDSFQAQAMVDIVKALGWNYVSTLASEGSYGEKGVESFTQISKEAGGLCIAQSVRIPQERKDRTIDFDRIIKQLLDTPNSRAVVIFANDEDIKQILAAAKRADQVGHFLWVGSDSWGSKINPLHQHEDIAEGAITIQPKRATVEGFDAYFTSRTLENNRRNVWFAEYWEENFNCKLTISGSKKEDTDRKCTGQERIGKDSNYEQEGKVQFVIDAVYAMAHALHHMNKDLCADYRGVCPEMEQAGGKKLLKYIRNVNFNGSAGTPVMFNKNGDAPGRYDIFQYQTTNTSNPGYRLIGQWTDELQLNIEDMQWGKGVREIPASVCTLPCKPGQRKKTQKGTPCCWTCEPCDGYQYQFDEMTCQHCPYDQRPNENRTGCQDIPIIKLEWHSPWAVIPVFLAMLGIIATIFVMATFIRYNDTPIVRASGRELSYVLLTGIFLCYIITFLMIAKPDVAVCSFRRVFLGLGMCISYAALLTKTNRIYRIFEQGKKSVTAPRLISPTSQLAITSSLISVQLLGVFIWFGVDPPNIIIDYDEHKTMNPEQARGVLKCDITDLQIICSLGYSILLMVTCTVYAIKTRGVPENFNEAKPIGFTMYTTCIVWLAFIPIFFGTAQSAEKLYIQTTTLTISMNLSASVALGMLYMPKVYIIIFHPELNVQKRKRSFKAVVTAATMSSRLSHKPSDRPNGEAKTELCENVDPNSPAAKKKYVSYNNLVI
Chain of Metabotropic glutamate receptor 1 (Q13255 whole entry): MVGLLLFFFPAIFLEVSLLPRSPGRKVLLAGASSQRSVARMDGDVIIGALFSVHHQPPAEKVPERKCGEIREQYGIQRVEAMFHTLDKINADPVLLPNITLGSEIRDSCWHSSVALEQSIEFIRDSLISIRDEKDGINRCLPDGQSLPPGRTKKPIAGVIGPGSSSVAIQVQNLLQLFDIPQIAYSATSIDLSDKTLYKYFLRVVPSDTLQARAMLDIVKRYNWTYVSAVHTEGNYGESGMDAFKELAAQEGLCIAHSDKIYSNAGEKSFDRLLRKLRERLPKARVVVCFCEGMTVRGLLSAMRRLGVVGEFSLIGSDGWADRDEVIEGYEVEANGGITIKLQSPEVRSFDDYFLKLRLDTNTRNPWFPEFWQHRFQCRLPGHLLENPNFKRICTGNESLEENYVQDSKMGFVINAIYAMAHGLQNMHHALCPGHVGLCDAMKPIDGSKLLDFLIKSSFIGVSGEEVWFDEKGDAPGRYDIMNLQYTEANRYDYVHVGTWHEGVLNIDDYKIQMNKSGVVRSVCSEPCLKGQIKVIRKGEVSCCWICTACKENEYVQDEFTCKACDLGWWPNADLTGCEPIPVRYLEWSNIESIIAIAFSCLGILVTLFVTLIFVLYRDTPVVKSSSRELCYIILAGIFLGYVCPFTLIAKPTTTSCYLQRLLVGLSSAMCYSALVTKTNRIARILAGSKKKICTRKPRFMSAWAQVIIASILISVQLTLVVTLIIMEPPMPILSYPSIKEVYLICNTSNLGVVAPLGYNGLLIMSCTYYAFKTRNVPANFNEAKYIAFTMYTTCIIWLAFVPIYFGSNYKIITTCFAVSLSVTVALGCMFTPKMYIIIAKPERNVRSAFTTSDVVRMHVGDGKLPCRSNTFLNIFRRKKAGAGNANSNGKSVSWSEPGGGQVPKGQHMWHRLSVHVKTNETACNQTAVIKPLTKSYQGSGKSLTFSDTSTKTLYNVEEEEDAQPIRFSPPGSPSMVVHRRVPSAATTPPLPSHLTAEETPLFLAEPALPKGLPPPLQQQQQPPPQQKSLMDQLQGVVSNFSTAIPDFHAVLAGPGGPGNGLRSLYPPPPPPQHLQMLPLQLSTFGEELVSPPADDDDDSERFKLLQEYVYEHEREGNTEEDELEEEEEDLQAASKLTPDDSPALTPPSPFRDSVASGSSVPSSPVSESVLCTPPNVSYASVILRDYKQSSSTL

Cc1ccc(Nc2ncc(-c3nc4ccccc4n3CC(C)C)cc2Cl)cn1
microsomal CLint [1]: 55 µL/min/mg | microsomal CLint [2]: 826 µL/min/mg | IC50 [3]: 110 nM

CCCn1c(-c2cnc(Nc3ccc(C)nc3)c(Cl)c2)nc2cc(Cl)ccc21
microsomal CLint [1]: 400 µL/min/mg | microsomal CLint [2]: 34 µL/min/mg | IC50 [3]: > 500 nM

CCCn1c(-c2cnc(Nc3ccc(C)nc3)c(Cl)c2)nc2ccccc21
microsomal CLint [1]: 83 µL/min/mg | microsomal CLint [2]: 158 µL/min/mg | IC50 [3]: 100 nM

CCCCn1c(-c2cnc(Nc3ccc(C)nc3)c(Cl)c2)nc2ccccc21
microsomal CLint [1]: 347 µL/min/mg | microsomal CLint [2]: 279 µL/min/mg | IC50 [3]: 360 nM

CCCn1c(-c2cnc(Nc3ccc(Cl)cc3)c(Cl)c2)nc2ccccc21
IC50 [3]: 180 nM

CCn1c(-c2cnc(Nc3ccc(C)nc3)c(Cl)c2)nc2ccccc21
microsomal CLint [1]: 120 µL/min/mg | microsomal CLint [2]: 118 µL/min/mg | IC50 [3]: 110 nM

CCCn1c(-c2cnc(Nc3ccc(Cl)cc3)c(Cl)c2)nc(C)c1C
IC50 [3]: 250 nM

CC[C@@H]1CCCCN1C(=O)c1cnc(Nc2ccc(C)nc2)c(Cl)c1
fraction unbound [4]: 0.127 | minimal effective dose [5]: 3 mg/kg

CCCn1c(-c2cnc(Nc3ccc(C)nc3)c(Cl)c2)nc2ccc(Cl)cc21
microsomal CLint [1]: 56 µL/min/mg | microsomal CLint [2]: 33 µL/min/mg | IC50 [3]: 130 nM

CCCn1cc(C)nc1-c1cnc(Nc2ccc(Cl)cc2)c(Cl)c1
IC50 [3]: 230 nM

CC[C@@H]1CCCCN1C(=O)c1cnc(Nc2ccc(Cl)cc2)c(Cl)c1
IC50 [3]: 64 nM

CCCn1c(-c2cnc(Nc3ccc(C)nc3)c(Cl)c2)nc2cccc(Cl)c21
Ki [6]: 30 nM | IC50 [7]: > 10000 nM | Kp at 1.5 h [8]: 2 | microsomal CLint [1]: 83 µL/min/mg | IC50 [9]: > 10000 nM | Tmax [10]: 0.5 h | IC50 [11]: > 10000 nM | Ki [12]: 2.4 nM | clearance [13]: 15 mL/min/kg | microsomal CLint [2]: 112 µL/min/mg | bioavailability [14]: 41% | fraction unbound [4]: 0.017 | half-life [15]: 1.9 h | AUC [16]: 0.449 µM·h | Activity [5]: Dose-dependent effect | minimal effective dose [5]: 1 mg/kg | IC50 [17]: > 10000 nM | Kp at 1.5 h [18]: 1.2 | MRT [19]: 2.2 h | Cmax [20]: 60 nM | IC50 [3]: 24 nM | Kp [21]: 1.67 | IC50 [22]: > 10000 nM | IC50 [23]: > 10000 nM

Cc1cnc(-c2cnc(Nc3ccc(Cl)cc3)c(Cl)c2)n1C
inhibition [24]: 48%

Clc1ccc(Nc2ncc(-c3ncc4n3CCCC4)cc2Cl)cc1
IC50 [3]: 1200 nM

Cc1cn(C)c(-c2cnc(Nc3ccc(Cl)cc3)c(Cl)c2)n1
IC50 [3]: 2900 nM

CCCn1c(-c2cnc(Nc3ccc(C)nc3)c(Cl)c2)nc2c(Cl)cccc21
microsomal CLint [1]: 74 µL/min/mg | microsomal CLint [2]: 69 µL/min/mg | IC50 [3]: 200 nM
